Test results: PubChem BioAssay
Activity calls are given as the source filed them.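 The calls were made as follows, unless noted: active = inhibition above 20% together with a positive visual image hit; inconclusive = visual image hit but inhibition not above 20%; inactive = no visual image hit.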

Tests used:
[1] = inhibitors of TNFa-induced NFkB p65 translocation, primary screen, imaging, HUVEC, MLSMR starter and 10KST1 sets (AID 438); conditions: HUVEC TNFa-induced p65 nuclear translocation; cell count: measured here: nuclei count (cytotoxicity indicator), at 2.08 µM; inhibition: at 2 µM, stronger effect = higher value, 0% TNFa-plus-vehicle, 100% no-TNFa wells;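 also: compound added about 3h40 before a 20 min TNFalpha stimulation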;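 as to inhibition: signal is the nuclear over cytoplasmic p65 intensity ratio per well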
[2] = reduction of polyQ htt aggregates in cells – imaging, exon1htt(103Q)mCFP cells, high-content imaging, primary screen (AID 483;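 active = visual image review flags a hit and inhibition of aggregation exceeds 20%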;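 also: compound exposure lasted 3 days before fixation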;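 as to nuclei count: percent of the per-plate median nuclei count of sample wells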); conditions: exon1htt(103Q)mCFP cell line, aggregate imaging, at 2 µM; inhibition of aggregation: stronger effect = higher value; nuclei count: measured here: cell count, toxicity
[3] = endothelial E-selectin expression blockers – imaging, HUVEC, immunofluorescence, MLSMR starter and 10KST1 sets, primary screen (AID 487;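 active = visually confirmed hit in the image check and inhibition above 20%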;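 as to inhibition: signal is fraction of cell area covered by stained E-selectin grains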;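 as to nuclei count: 100% = median nuclei count of all wells on the same plate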); conditions: HUVEC TNFalpha-induced E-selectin immunofluorescence imaging, at 2 µM; inhibition: stronger effect = higher value; nuclei count: measured here: cell number, toxicity
[4] = biological target: Voltage-gated potassium channel subunit beta-2 (Rattus norvegicus) (UniProt P62483); assay: inhibitors of rat Kvbeta2 reductase activity – biochemical, NADPH fluorescence, primary screen (AID 622;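 active = fluorescence slope higher than the sample average by over 3 SD, cut at about -0.22 in these data, passing the limit was not always enough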;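 also: slope of raw intensity against log time taken from 70 to 1610 s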); conditions: recombinant KvBeta, 4-cyanobenzaldehyde reduction, at 10 µM, stronger effect = higher value
[5] = biological target: Voltage-gated potassium channel subunit beta-2 (Rattus norvegicus) (UniProt P62483); assay: enhancers of rat Kvbeta2 NADPH turnover – biochemical, NADPH fluorescence, primary screen (AID 623;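 active = NADPH fluorescence slope more negative than the mean of all samples by about 3 SD, 99.7% confidence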;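 also: fluorescence intensity change per second fitted from 20 to 320 s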); conditions: Recombinant KvBeta, NADPH fluorescence decrease slope, 10 min; at 10 µM; stronger effect = lower value
[6] = biological target: Muscarinic acetylcholine receptor M4 (Homo sapiens) (UniProt P08173); assay: M4-linked GIRK flux change, two-sided – cell-based, HEK293 M4/GIRK, thallium flux, BTC-AM, M4 allosteric agonist project, primary screen (AID 625;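 active = fluorescence slope after compound addition differing from the mean of all tested samples at 99.7% confidence, mostly higher but some lower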;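 also: thallium influx through GIRK channels coupled to M4 in HEK293 cells with BTC-AM dye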); conditions: at 10 µM, actives lie on both sides
Summary of the method: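 assay system = HEK293 cells with M4 receptor and GIRK channels | medium = pH 7.3 thallium assay buffer | doses = 10 µM final, single point | timing = cells overnight at 37 °C, BTC-AM loading 1 h, reads 2 min total | signal = BTC-AM fluorescence, 1 Hz kinetic reads | read-out = post-addition slope, 15–24 s, of baseline-normalized fluorescence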

[7] = blockers of RIG-like receptor reporter activation – cell-based, Sendai virus stimulus, luciferase, 10K MLSCN set, TLR/RLR signaling modifier project, primary screen (AID 602276;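 active = inhibition at or above 50% at 10 µM; inactive = inhibition below 50%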;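 also: firefly luciferase from ISG56 promoter only with Renilla not read in this screen; 0% = Sendai virus plus DMSO and 100% = medium plus DMSO without virus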); conditions: HEK293 RL24 IRF3 luciferase reporter, at 10 µM, stronger effect = higher value
[8] = TLR3 IRF3 reporter activation blockers – cell-based, poly I:C stimulus, luciferase, 10K MLSCN set, primary screen (AID 602277;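 active = inhibition of the reporter signal at or above 50%; inactive = inhibition below 50%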); conditions: HEK293-TLR3 RL24 IRF3 luciferase reporter, at 10 µM, stronger effect = higher value

Sequence of Voltage-gated potassium channel subunit beta-2 (Rattus norvegicus) (P62483 whole entry, looked up): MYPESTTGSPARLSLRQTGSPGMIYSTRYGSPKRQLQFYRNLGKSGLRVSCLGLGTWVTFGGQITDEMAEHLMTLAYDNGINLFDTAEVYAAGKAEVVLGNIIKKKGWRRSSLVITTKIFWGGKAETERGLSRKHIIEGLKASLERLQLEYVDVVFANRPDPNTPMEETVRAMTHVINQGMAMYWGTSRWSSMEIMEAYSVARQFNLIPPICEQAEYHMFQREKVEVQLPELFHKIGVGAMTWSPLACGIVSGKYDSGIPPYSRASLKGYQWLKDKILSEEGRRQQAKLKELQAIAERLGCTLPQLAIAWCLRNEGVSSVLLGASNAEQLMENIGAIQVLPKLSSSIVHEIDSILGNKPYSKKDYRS
Sequence of Muscarinic acetylcholine receptor M4 (Homo sapiens) (P08173 whole entry, looked up): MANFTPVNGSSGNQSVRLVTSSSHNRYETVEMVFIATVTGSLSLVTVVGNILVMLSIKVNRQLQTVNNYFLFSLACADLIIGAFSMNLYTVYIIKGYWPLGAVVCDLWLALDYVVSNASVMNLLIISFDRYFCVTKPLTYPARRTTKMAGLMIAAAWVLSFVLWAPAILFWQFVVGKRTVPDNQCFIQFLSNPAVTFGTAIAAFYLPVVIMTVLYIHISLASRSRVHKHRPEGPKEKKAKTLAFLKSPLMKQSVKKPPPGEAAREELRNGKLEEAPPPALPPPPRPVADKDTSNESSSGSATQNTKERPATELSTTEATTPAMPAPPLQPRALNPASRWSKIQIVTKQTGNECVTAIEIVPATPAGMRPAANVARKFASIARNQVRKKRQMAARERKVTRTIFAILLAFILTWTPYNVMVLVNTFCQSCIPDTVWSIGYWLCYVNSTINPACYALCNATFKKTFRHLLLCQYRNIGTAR

| SMILES | cell count [1] | inhibition [1] | inhibition of aggregation [2] | nuclei count [2] | inhibition [3] | nuclei count [3] | fluorescence slope [4] | NADPH fluorescence slope [5] | fluorescence slope [6] | inhibition [7] | inhibition [8] |
| --- | --- | --- | --- | --- | --- | --- | --- | --- | --- | --- | --- |
| Cc1occc1-c1nnc(SCC(=O)NCC2CCCO2)n1C (centres undefined) | 687 | -0.3% (inactive) | -23% (inactive) | 120% | 40.7% (inactive) | 95% | -0.521 (inactive) | 0.00013 (inactive) | 0.0055 (inactive) | 16.7% (inactive) | 10.3% (inactive) |
| CN(C)c1ccc(/C=C/C(O)=C2/C(=O)N(C)C3(C)CC2c2ccccc2O3)cc1 (centres undefined) | 356 | -0.4% (inactive) | -5.2% (inactive) | 102% | -68% (inactive) | 115% | -0.521 (inactive) | -2e-07 (inactive) | 0.0126 (active) | 1.4% (inactive) | 23.4% (inactive) |
| COC(=O)C(C)C1Sc2ccccc2NC1=O (centres undefined) | 306 | 3.6% (inactive) | -4.9% (inactive) | 89.5% | -37.7% (inactive) | 131% | -0.28 (inactive) | -5.2e-05 (inactive) | 0.00684 (inactive) | 12.5% (inactive) | -8.12% (inactive) |
| O=C(Cn1ccc2ccccc2c1=O)NCCC(=O)N1CCN(C(=O)c2ccco2)CC1 | 397 | -14.1% (inactive) | 11.3% (inactive) | 98.1% | 9.4% (inactive) | 97.8% | -0.503 (inactive) | 0.000132 (inactive) | 0.00733 (inactive) | -0.7% (inactive) | 6.13% (inactive) |
| CCOC(=O)CNc1ccc2c(c1)OCO2 | 368 | -7.7% (inactive) | 8.3% (inactive) | 99.8% | -105% (inactive) | 118% | -0.488 (inactive) | -0.000182 (inactive) | 0.00399 (inactive) | 8.79% (inactive) | 12.5% (inactive) |
| COc1ccc(CN2C(=O)CN=C2Nc2ccc(C)cc2C)cc1 | 809 | -7.5% (inactive) | -10.3% (inactive) | 122% | -3.6% (inactive) | 95.6% | -0.555 (inactive) | 6.9e-05 (inactive) | 0.00584 (inactive) | 16.8% (inactive) | 23% (inactive) |
| CC1(C)CC(=O)C=C(Nc2ccc(F)cc2)C1 | 454 | 10.9% (inactive) | 3.9% (inactive) | 99.5% | -20% (inactive) | 109% | -0.607 (inactive) | 3.1e-05 (inactive) | 0.00469 (inactive) | -2.98% (inactive) | 13.6% (inactive) |
| CC(=O)Nc1ccc(S(=O)(=O)N2CCN(C(C)CCc3ccccc3)CC2)cc1 (centres undefined) | 440 | 0% (inactive) | 2.6% (inactive) | 69.7% | 1.2% (inactive) | 96.1% | -0.538 (inactive) | -6.4e-05 (inactive) | 0.00422 (inactive) | 7.51% (inactive) | 20.1% (inactive) |
| CCOC(=O)c1c(NCc2ccc3c(c2)OCO3)c2ccccc2[nH]c1=O | 509 | -9.9% (inactive) | 16.6% (inactive) | 94.1% | -51.7% (inactive) | 111% | -0.252 (inactive) | -2.6e-05 (inactive) | 0.00507 (inactive) | 12.5% (inactive) | -13.3% (inactive) |
| COc1cc(C2=NOC(C(=O)NCc3ccc(F)cc3)C2)cc(OC)c1OC (centres undefined) | 774 | 13.6% (inactive) | -195% (inactive) | 2.2% | -308% (inactive) | 103% | -0.462 (inactive) | 4.9e-05 (inactive) | 0.00672 (inactive) | 36.9% (inactive) | 85.8% (active) |
| Cc1noc(NS(=O)(=O)c2ccc(NC(=O)CCC3CCCC3)cc2)c1C | 472 | 2.1% (inactive) | -12.2% (inactive) | 83.5% | -147% (inactive) | 115% | -0.557 (inactive) | -1.2e-05 (inactive) | 0.00725 (inactive) | 19.6% (inactive) | 11.2% (inactive) |
| N#C/C(C(=O)c1ccccc1)=C1/CCCN1 | 328 | 0.4% (inactive) | -10.6% (inactive) | 109% | -66.4% (inactive) | 134% | -0.567 (inactive) | -5.4e-05 (inactive) | 0.00513 (inactive) | 4.87% (inactive) | -17.4% (inactive) |
| Cc1nn(-c2ccc(F)cc2)c(C)c1NS(=O)(=O)c1ccc(Cl)cc1 | 307 | 4.2% (inactive) | 17.1% (inactive) | 89.1% | -56% (inactive) | 98.7% | -0.382 (inactive) | -4.6e-05 (inactive) | 0.00631 (inactive) | 13.3% (inactive) | 18.8% (inactive) |
| Cc1nc2cc(CO)ccc2n1C | 425 | 4.7% (inactive) | 1% (inactive) | 92.7% | -12.6% (inactive) | 108% | -0.589 (inactive) | -3.5e-05 (inactive) | 0.00622 (inactive) | 2.69% (inactive) | 14.4% (inactive) |
| CCN(C(=O)c1cc2cc3ccc(C)cc3nc2o1)c1ccc(OC)cc1 | 225 | -1.3% (inactive) | 0.1% (inactive) | 107% | -11% (inactive) | 106% | -0.431 (inactive) | -1.6e-05 (inactive) | 0.00704 (inactive) | -25.1% (inactive) | -79.8% (inactive) |
| Cc1ccc(-c2nnn(CC(=O)N(CC3CCCO3)C(C(=O)NC(C)(C)C)c3ccc(F)cc3)n2)o1 (centres undefined) | 415 | 5.7% (inactive) | 3.4% (inactive) | 112% | -64% (inactive) | 118% | -0.563 (inactive) | -3.8e-05 (inactive) | 0.00486 (inactive) | 9.86% (inactive) | 15.3% (inactive) |
| O=C(CS(=O)(=O)Cc1ccccc1)N1CCc2ccccc2C1 | 753 | -0.7% (inactive) | 13.8% (inactive) | 97.8% | -110% (inactive) | 124% | -0.529 (inactive) | -4.4e-05 (inactive) | 0.00542 (inactive) | -17.6% (inactive) | -31.5% (inactive) |
| CCCCCC1NC(=O)NC1CCCCCC(=O)O (centres undefined) | 457 | 0% (inactive) | 11.7% (inactive) | 103% | -129% (inactive) | 123% | -0.577 (inactive) | -5.6e-05 (inactive) | 0.00606 (inactive) | 14.6% (inactive) | 18.6% (inactive) |
| Nc1nnc(-c2ccccc2)c(-c2ccccc2)n1 | 676 | -2.1% (inactive) | 26.8% (inactive) | 83.9% | -71.1% (inactive) | 111% | -0.522 (inactive) | -3.6e-05 (inactive) | 0.00428 (inactive) | 0.988% (inactive) | 14.6% (inactive) |
| Cc1cc(C)c2c(n1)nn1c(N3CCN(c4ccccc4C)CC3)cc(C)nc21 | 420 | -11.8% (inactive) | -116% (inactive) | 81% | -52.8% (inactive) | 110% | -0.447 (inactive) | 1.5e-05 (inactive) | 0.00576 (inactive) | -4.5% (inactive) | -6.94% (inactive) |
| COc1ccc(C)cc1S(=O)(=O)N1CCN(Cc2ccccc2)CC1 | 708 | -7.1% (inactive) | -4.2% (inactive) | 98.5% | -41.3% (inactive) | 102% | -0.558 (inactive) | -1.1e-05 (inactive) | 0.00529 (inactive) | 21.4% (inactive) | 19.5% (inactive) |
| CCOc1cc(C)c(C(C)C)cc1S(=O)(=O)N1CCN(C)CC1 | 775 | -2.4% (inactive) | 19% (inactive) | 93.4% | -3% (inactive) | 112% | -0.475 (inactive) | 1.9e-05 (inactive) | 0.00438 (inactive) | -9.48% (inactive) | -5.37% (inactive) |
| Cc1ccc(CN2C(=O)CCC2C(=O)NCC2CCCO2)cc1 (centres undefined) | 317 | 10.5% (inactive) | -27.2% (inactive) | 91% | -16.2% (inactive) | 97.8% | -0.556 (inactive) | -2.2e-05 (inactive) | 0.0066 (inactive) | -7.7% (inactive) | 1.56% (inactive) |
| Cc1nc(Nc2nc(=O)c3ccccc3n2C)nc2c(C)cccc12 | 594 | 5.2% (inactive) | -282% (inactive) | 73.9% | -112% (inactive) | 156% | -0.348 (inactive) | -5e-06 (inactive) | 0.00486 (inactive) | 14.6% (inactive) | 22.9% (inactive) |
| CCN1CCN(S(=O)(=O)c2ccc(S(=O)(=O)N(CC)Cc3ccccc3)cc2)CC1 | 579 | -0.8% (inactive) | -9.2% (inactive) | 104% | -27.9% (inactive) | 108% | -0.527 (inactive) | 4.3e-06 (inactive) | 0.00522 (inactive) | 16.4% (inactive) | 16.6% (inactive) |
| Cn1c(-c2ccc(F)cc2)cnc1NCc1ccccc1 | 710 | -2.3% (inactive) | 21% (inactive) | 74.6% | -25.9% (inactive) | 125% | -0.471 (inactive) | -3e-06 (inactive) | 0.0028 (inactive) | 6.58% (inactive) | -8.43% (inactive) |
| O=C(COc1ccc(Cl)cc1)Nc1nc(-c2cccs2)cs1 | 718 | -6.1% (inactive) | -1.6% (inactive) | 110% | -32.4% (inactive) | 114% | -0.567 (inactive) | 2.5e-05 (inactive) | 0.00605 (inactive) | 1.13% (inactive) | 0.877% (inactive) |
| N#Cc1c(NC(=O)CSc2nnnn2C2CCCC2)sc2c1CCCC2 | 527 | -1.8% (inactive) | -3.6% (inactive) | 114% | 36.6% (inactive) | 109% | -0.392 (inactive) | 2.8e-05 (inactive) | 0.00642 (inactive) | 11% (inactive) | 26.3% (inactive) |
| OCc1nc(CO)n(Cc2ccccc2)n1 | 447 | -17.6% (inactive) | -12.2% (inactive) | 112% | 42.4% (inactive) | 86.8% | -0.501 (inactive) | -4.7e-05 (inactive) | 0.00536 (inactive) | 7.11% (inactive) | 19.9% (inactive) |
